Laboratory results reported in publication PMC4377729 (Theranostics, 2015).

Assays:
[1] = in DMSO; cited from earlier work
[2] = previously reported; cited from earlier work
[3] = format: in vivo; details: 10 nmol (0.4 mg/kg) intravenously, mice, 4 h post-injection
Summary of the method: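 Nude mice (about 25 g) were anesthetized with ip ketamine/xylazine, given 10 nmol (0.4 mg/kg) conjugate iv in saline, and imaged 4 h later. Excitation was 745-779 nm light at 14 mW cm-2, with 800-848 nm emission and fixed exposure. SBR is tissue signal over neighbouring muscle or skin. For biodistribution, mice were killed at 30-240 min and organs resected and imaged; n ≥ 3 per time point.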

Compound: CC1(C)C(/C=C/C=C/C=C/C=C2\N(CCCCS(=O)(=O)[O-])c3ccc4ccccc4c3C2(C)C)=[N+](CCCCS(=O)(=O)[O-])c2ccc3ccccc3c21.[Na+] [ICG]
- QY of calibration standard [1]: 13%

Compound: CC1(C)C(/C=C/C2=C(Oc3ccc(CCC(=O)NCCC(O)(P(=O)([O-])O)P(=O)(O)O)cc3)C(=C\C=C3/N(CCCCS(=O)(=O)O)c4ccc(S(=O)(=O)O)cc4C3(C)C)/CCC2)=[N+](CCCCS(=O)(=O)O)c2ccc(S(=O)(=O)O)cc21 (stereo not drawn) [Pam78]
- binding to hydroxyapatite (HA) in vitro and in vivo (in words) [2]: rapid and specific binding to hydroxyapatite (HA) in vitro and in vivo

Compound: CC1(C)C(/C=C/C2=C(Oc3ccc(S(=O)(=O)O)cc3)C(=C/C=C3/N(CCCCS(=O)(=O)O)c4ccc(S(=O)(=O)[O-])cc4C3(C)C)/CCC2)=[N+](CCCCCC(=O)O)c2ccc(S(=O)(=O)O)cc21 [CW800]
- location of NIR fluorescence signal / tissue uptake (in words) [3]: elevated nonspecific background signals in the liver and skin
